Experimental data collected from several papers.
Compare with care: the assays were run in different laboratories.
Observed: cell growth or viability

Structure (SMILES) | cell line | test | conditions | IC50
C=C(C)[C@@H]1CC[C@]2(C(=O)O)CC[C@]3(C)[C@H](CC[C@@H]4[C@@]5(C)CC[C@H](O)C(C)(C)[C@@H]5CC[C@]43C)[C@@H]12 | DLD-1 | – | 48 h | 20000 nM
C=C(C)C(=O)Nc1ccc(-c2c(-c3ccc(Oc4nccc(C)n4)c(F)c3)c3c(N)ncnc3n2C)cc1 | MFE-296 | ATP luminescence | 96 h | 9.96 nM
Nc1ccn([C@@H]2O[C@H](CO)[C@@H](O)C2(F)F)c(=O)n1 | BXPC-3 | MTT | – | 28 nM
C[C@H](NC(=O)c1cccc2ccccc12)C(=O)Nc1ccccc1Oc1ccccc1 | SK-N-FI | – | – | 3000 nM
CN(C(=O)COC(=O)/C=C/c1cccc([N+](=O)[O-])c1)C1CCS(=O)(=O)C1 (centres unmarked) | DLD-1 | ATP luminescence | 48 h | 1600 nM
CNc1ncc2cc(-c3ccc(-c4cccc(C)n4)cc3Cl)c(=O)n(C[C@H]3OC[C@H](N)CO3)c2n1 | BXPC-3 | MTT | 24 h | 20300 nM
CCN(CC)CCCC(C)Nc1cnc(C(=O)Nc2cc(F)cc3cccnc23)cn1 (centres unmarked) | BXPC-3 | MTT | – | 7300 nM
CC[C@]1(O)C[C@H]2CN(CCc3c([nH]c4ccccc34)[C@@](C(=O)OC)(c3cc4c(cc3OC)N(C=O)[C@H]3[C@@](O)(C(=O)OC)[C@H](OC(C)=O)[C@]5(CC)C=CCN6CC[C@]43[C@@H]65)C2)C1 | BXPC-3 | fluorescence | 72 h | 2 nM
COc1cc(Nc2nccc(-c3cnn4nc(OC)ccc34)n2)cc(C(F)(F)F)c1 | NCI-H838 | ATP luminescence | – | 470 nM
Cc1nc(-c2cn3c(n2)-c2ccc(-c4cnn(C(C)(C)C(N)=O)c4)cc2OCC3)n(C(C)C)n1 | SW48 | ATP luminescence | 96 h | 21.5 nM
CCN1CCN(c2ccc(Nc3cc(N(C)C(=O)Nc4c(Cl)c(OC)cc(OC)c4Cl)ncn3)cc2)CC1 | MFE-296 | ATP luminescence | 96 h | 52.5 nM
CC(C)C[C@H](NC(=O)[C@H](Cc1ccccc1)NC(=O)c1cnccn1)B(O)O | BEN | ATP luminescence | – | 68 nM
Cc1ccc2[nH]c(=O)c3cc(C(=O)NCCCN(C)Cc4ccccc4)sc3c2c1 | BXPC-3 | MTT | 24 h | 10100 nM
COc1cccc2c1C(=O)c1c(O)c3c(c(O)c1C2=O)C[C@@](O)(C(=O)CO)C[C@@H]3O[C@H]1C[C@H](N)[C@H](O)[C@H](C)O1 | SK-MEL | neutral red | 48 h | 0.7 µg/mL
